Experimental data from different studies.
Protocols differ between the studies behind these lines.
Observed: cell growth or viability

C=CC(=O)Nc1cc(Nc2nc(N3CCOCC3)c3sccc3n2)c(OC)cc1N(C)CCN(C)C
IC50 (NCI-H1975; MTT): 37.5 µM

Cc1[nH]c(C)c(-c2ccc(OCc3ccc(F)cc3)cc2)c(=O)c1Cl
IC50 (HEK293): > 10 µM

C=CC(=O)Nc1cc(Nc2nc(N3CCc4sccc4C3)c3cccnc3n2)c(OC)cc1N1CCN(C(C)=O)CC1
IC50 (NCI-H1975; MTT): 0.694 µM

Cc1[nH]c(C)c(-c2ccc(CCc3ccc(F)cc3F)cc2)c(=O)c1Br
IC50 (HEK293): > 10 µM

COc1ccc2oc(=O)cc(CCl)c2c1
IC50 (HEK293; MTT; 36 h): > 20 µM

Cn1nnc2c(Cl)ncn2c1=O
IC50 (T98G; resazurin; 7 days): 60 µM

O=c1cc(CCl)c2c(O)cc(O)cc2o1
IC50 (HEK293; MTT; 36 h): > 20 µM

Cc1[nH]c(C)c(-c2ccc(-c3ccccc3C(F)(F)F)nc2)c(=O)c1Br
IC50 (HEK293): > 10 µM

CCC(=O)Nc1cc(Nc2nc(N3CCc4sccc4C3)c3cccnc3n2)c(OC)cc1N1CCN(CCO)CC1
IC50 (NCI-H1975; MTT): 0.471 µM

CC(=O)Oc1ccc2ccc(=O)oc2c1CBr
IC50 (HEK293; MTT; 36 h): > 20 µM

C=CC(=O)Nc1cc(Nc2nc(N3CCc4sccc4C3)c3cccnc3n2)c(OC)cc1N(C)C
IC50 (NCI-H1975; MTT): > 50 µM

CC[C@@H](C)[C@H](N)C(=O)N1Cc2ccccc2C1
IC50 (SET-2; ATP luminescence; 48 h): 0.124 µM

C[C@H](O)C(=O)CCCCCCC(=O)Nc1cccc(-c2cn(-c3ccccc3)nn2)c1
IC50 (HEK293; XTT): 15.9 µM

Cn1nnc2c(C(=O)N3CCCC3)ncn2c1=O
IC50 (T98G; resazurin; 7 days): 186 µM

CCCCCCCCc1c(C)[nH]c(C)c(Cl)c1=O
IC50 (HEK293): > 10 µM

CNC(=O)c1ncn2c(NCc3c(F)ccc4c3CCO4)ncc(-c3ccccc3)c12
IC50 (KARPAS-422; 7 days): 0.052 µM

CCCCN(CCCC)C(=O)c1ncn2c(=O)n(C)nnc12
IC50 (T98G; resazurin; 7 days): 140 µM

C/C=C/COc1ccc(-c2c(C)[nH]c(C)c(Cl)c2=O)cc1
IC50 (HEK293): > 10 µM

O=c1cc(CCl)c2ccc(O)cc2o1
IC50 (HEK293; MTT; 36 h): 15.8 µM

N[C@@H](CC(=O)N1CCN(C(c2ccc(F)cc2)c2ccc(F)cc2)CC1)C(=O)N1Cc2ccccc2C1
IC50 (SET-2; ATP luminescence; 48 h): 0.368 µM

O=C1NCCc2[nH]c(-c3ccncc3)cc21
IC50 (SK-MEL-28): 9.6 µM

C=C(Cl)C(=O)Nc1cc(Nc2nc(N3CCSCC3)c3sccc3n2)c(OC)cc1N(C)CCN(C)C
IC50 (NCI-H1975; MTT): 0.165 µM

COc1ccc(F)cc1C(=O)NCc1ccc(-c2nn([C@@H](C)C(F)(F)F)c(N)c2C(N)=O)cc1
IC50 (Rec1; ATP luminescence; 72 h): 0.0031 µM

C=CCC[C@@H]1NC(=O)[C@H]2CCCN2C(=O)[C@H](Cc2ccccc2)NC(=O)C(C)(C)NC1=O
IC50 (HEK293; XTT): > 100 µM

Cc1[nH]c(C)c(-c2ccc(-c3cc(C(F)(F)F)cc(C(F)(F)F)c3)nc2)c(=O)c1Br
IC50 (HEK293): > 10 µM

COc1cccc(Oc2ccccc2NC(=O)CNC(=O)c2c(C)cc(C)cc2C)c1
IC50 (A673): 5.5 µM

O=c1ccc2ccc(O)c(CO)c2o1
IC50 (HEK293; MTT; 36 h): > 20 µM

Cc1c(NC(=O)c2ccc(C(C)(C)C)cc2)cccc1-c1cn(C)c(=O)c(Nc2ccc(C(=O)N3CCOCC3)cc2)n1
IC50 (CNE2Z): > 10 µM

Cc1cc(=O)c(-c2ccc(Oc3cccc(Cl)c3)cc2)c(C)[nH]1
IC50 (HEK293): > 10 µM

C=CC(=O)Nc1cccc(Nc2nc(Nc3ccc(OCCOC)cc3)ncc2F)c1
IC50 (NCI-H1975): 1.27 µM

C=C(Cl)C(=O)Nc1cc(Nc2nc(Nc3cnn(C)c3)c3sccc3n2)c(OC)cc1N1CCN(C)CC1
IC50 (NCI-H1975; MTT): 0.106 µM

O=C(Nc1ccc(OC2CCN(Cc3ccccc3)C2)c(Cl)c1)c1cccs1 (stereo not shown)
IC50 (HEK293): > 10 µM

C=CC(=O)N1CCC[C@@H](n2nc(-c3ccc(Oc4ccccc4)cc3)c3c(N)ncnc32)C1
IC50 (TMD8; CCK-8; 72 h): 0.01 µM

C=C(Cl)C(=O)Nc1cc(Nc2nc(N3CCOCC3)c3sccc3n2)c(OC)cc1N(C)CCN(C)C
IC50 (NCI-H1975; MTT): 0.12 µM

Cc1ncn2c(=O)n(C)nnc12
IC50 (T98G; resazurin; 7 days): 6 µM

COc1cc(Nc2nccc(-c3cnn4nc(OC)ccc34)n2)cc(C(F)(F)F)c1
IC50 (MKN-1; ATP luminescence): 0.58 µM

C=C(Cl)C(=O)Nc1cc(Nc2nc(Nc3cnn(C)c3)c3sccc3n2)c(OC)cc1N(C)CCN(C)C
IC50 (NCI-H1975; MTT): 0.023 µM
